Molecules are shown by their SMILES.

We go through three molecules from ChEMBL document CHEMBL1146843, “Synthesis and properties of benzo[a]phenoxazinium chalcogen analogues as novel broad-spectrum antimicrobial photosensitizers” (J Med Chem, 2006).

Series [1] has as its system Candida albicans. The series is described as follows: Photodynamic inactivation of Candida albicans ATCC 18804 at the fluence of 80 J/cm2 light at 20 uM after 10 mins. It is filed as functional. The gist of the method: (§1)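 Exponential cultures were used: bacteria about 10^8 cells/mL in BHI, Candida in YM. Cells were dark-incubated with dye for 10 min at room temperature, then washed and resuspended in PBS without Ca2+/Mg2+. Illumination used 30-nm band-pass red light (630, 652 or 660 ± 15 nm per dye) at 60–100 mW/cm2 and room temperature. Ten-fold serial dilutions were plated on BHI agar at 37 °C overnight. CFU survival was expressed relative to untreated cells, in triplicate.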

For series [2], the system named is Enterococcus faecalis. The series is described as follows: Photodynamic inactivation of Enterococcus faecalis ATCC 29212 at the fluence of 80 J/cm2 light at 2 uM after 10 mins. It is filed as functional. Put shortly: as §1
The test system of series [3] is Candida albicans. In words: Cellular uptake in Candida albicans ATCC 18804 at 20 uM after 10 mins. It is filed as functional, organism-based. The gist of the method:
(§2)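 Exponential-phase cells (bacteria in BHI, yeast in YM, 37 °C, 150 rpm) were incubated with dye in the dark for 10 min at room temperature. Centrifugation at 1550g for 6 min removed unbound dye, and pellets were resuspended in PBS without Ca2+/Mg2+. Pellets were dissolved in 10% SDS for ≥24 h. Fluorescence peak height was read at the dye-specific excitation and emission, against SDS calibration curves. Means of three experiments.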

Series [4] in a line: Partition coefficient, log P at pH 7.4. It is filed as physicochemical. The conditions noted are these: octanol/water.
In series [5] the test system is Escherichia coli. The series is described as follows: Photodynamic inactivation of Escherichia coli ATCC 25922 at the fluence of 80 J/cm2 light at 5 uM after 10 mins. It is filed as functional. The gist of the method: as §1
In series [6] the test system is Candida albicans. In words: Photodynamic inactivation of Candida albicans ATCC 18804 at the fluence of 4 J/cm2 light at 20 uM after 10 mins. It is filed as functional. The gist of the method: as §1
Series [7] deals with Enterococcus faecalis. In words: Photodynamic inactivation of Enterococcus faecalis ATCC 29212 at the fluence of 8 J/cm2 light at 2 uM after 10 mins. It is filed as functional. Put shortly:
as §1

Series [8] concerns Enterococcus faecalis. The series is described as follows: Cellular uptake in Enterococcus faecalis ATCC 29212 at 2 uM after 10 mins. It is filed as functional, organism-based. Put shortly:
as §2

Series [9] deals with Escherichia coli. The series is described as follows: Photodynamic inactivation of Escherichia coli ATCC 25922 at the fluence of 32 J/cm2 light at 5 uM after 10 mins. It is filed as functional. Put shortly: as §1
For series [10], the system named is Escherichia coli. In words: Cellular uptake in Escherichia coli ATCC 25922 at 5 uM after 10 mins. It is filed as functional, organism-based. The gist of the method:
as §2

Series [11] deals with Escherichia coli. In words: Photodynamic inactivation of Escherichia coli ATCC 25922 at the fluence of 64 J/cm2 light at 5 uM after 10 mins. It is filed as functional. Put shortly: as §1
Series [12] deals with Candida albicans. In words: Photodynamic inactivation of Candida albicans ATCC 18804 at the fluence of 64 J/cm2 light at 20 uM after 10 mins. It is filed as functional. The gist of the method: as §1
The subject of series [13] is Enterococcus faecalis. In words: Photodynamic inactivation of Enterococcus faecalis ATCC 29212 at the fluence of 64 J/cm2 light at 2 uM after 10 mins. It is filed as functional. Put shortly:
as §1

For the molecule `CC/N=c1/cc2oc3cc(N(CC)CC)ccc3nc-2c2ccccc12.Cl`, the Activity in the series on Candida albicans [1] is on record as over 97%; in the series with Enterococcus faecalis [2] it was 95%; in the series on Escherichia coli [5], 90%. Further, the Drug uptake in the series with Candida albicans [3] amounted to 75%. Moreover, in [4], the logD came out at 2.69.
Regarding `CC/N=c1/cc2[se]c3cc(N(CC)CC)ccc3nc-2c2ccccc12.Cl`, the Activity with Candida albicans [6] was over 99%; with Enterococcus faecalis [7] it was over 99.999%; in the series on Escherichia coli [9] it was over 100%. The molecule further registered a logD in series [4] of 2.08. Besides, the Drug uptake in the series on Enterococcus faecalis [8] was found to be 75%.
The molecule `CC/N=c1/cc2sc3cc(N(CC)CC)ccc3nc-2c2ccccc12.Cl` returned a Drug uptake in the series on Escherichia coli [10] of 75%. Also, the Activity in the series with Escherichia coli [11] is over 99%; in the series on Candida albicans [12], over 98%; with Enterococcus faecalis [13] it was over 99.9%. The molecule further displayed a logD in series [4] of 2.76.

By logD is commonly meant the decadic logarithm of the distribution of all forms, ionised or not, between an organic phase and buffer at a given pH. Higher therefore signals higher lipophilicity.
